OX1R antag-1: antagonists of human orexin 1 receptor (OX1R). 1.8% of 330,000 active. O43613. inhibition, % at 6.6 µM. OX1R-expressing cells, FRET antagonist read-out; in the data active = inhibition mostly above about 38%, no sharp cut-off; inactive = mostly below about 40%;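 note: 0% = agonist challenge alone and 100% = reference antagonist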
Target sequence (O43613 whole entry, looked up): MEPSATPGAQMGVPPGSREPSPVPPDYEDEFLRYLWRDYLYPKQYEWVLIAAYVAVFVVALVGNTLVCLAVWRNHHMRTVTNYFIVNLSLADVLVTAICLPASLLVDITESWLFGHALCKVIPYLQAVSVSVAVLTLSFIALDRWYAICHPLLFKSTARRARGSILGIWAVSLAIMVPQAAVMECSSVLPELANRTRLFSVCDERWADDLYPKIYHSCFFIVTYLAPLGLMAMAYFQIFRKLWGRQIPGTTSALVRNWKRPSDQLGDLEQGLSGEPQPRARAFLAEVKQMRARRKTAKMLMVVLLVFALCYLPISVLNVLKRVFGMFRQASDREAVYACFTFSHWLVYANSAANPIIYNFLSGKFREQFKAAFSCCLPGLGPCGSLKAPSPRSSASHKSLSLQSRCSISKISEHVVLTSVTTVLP
CHO parental Ca: signal in parental CHO cells, OX1R antagonist counter-screen; 0.63% of 330,000 active; inhibition, % at 5.6 µM; parental CHO-K1, ATP-induced calcium, Fluo-8 fluorescence;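 active = inhibition above that plate's mean sample inhibition plus 3 SD, cut at about 26% in these data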;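 note: 0% = ATP-challenged DMSO wells and 100% = DMSO wells without ATP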
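Material – parental CHO cells · Reagent – ATP stimulus · Compound – single nominal dose of 5.6 µM per compound · Detection – Fluo-8 fluorescence · Read-out basis – percent inhibition of calcium signal · Controls – ATP-challenged DMSO wells low, unchallenged DMSO wells high · Repeats – no replicates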
OX1R antag-2: antagonists of human orexin 1 receptor. inhibition, % at 5 µM. CHO/OX1R cells, Fluo-8 calcium fluorescence, orexin A. AID 434989. O43613. 0.43% of 330,000 active;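 active = inhibition above its plate's threshold, mean inhibition of all tested compounds on the plate plus 3 SD, cut at about 37% in these data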;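 note: 0% = orexin A challenge wells and 100% = SB-334867-A antagonist wells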
GPR7 antag: human neuropeptides B/W receptor 1 antagonism; P48145; GPR7-expressing cells, fluorescence antagonist assay; inhibition, % at 4.4 µM; 1.1% of 290,000 active; AID 1861; in the data active = inhibition above about 16%, passing the limit was not always enough;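 note: cells stimulated with the agonist NPW; 0% = agonist with vehicle and 100% = vehicle without agonist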
GalR3 antag: antagonists of human GalR3 | O60755 | HEK293 GalR3-CNG cAMP membrane potential fluorescence; galR3 body fused to GalR1 C-terminus | inhibition, % at 3 µM | 0.44% of 360,000 active;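 active = inhibition above the screen-wide average plus 3 SD, cut at about 13% in these data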;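 note: forskolin and galanin both at EC90 stimulate the cells; cAMP rise reported by CNG channel membrane potential dye signal; 0% = forskolin plus galanin with DMSO and 100% = forskolin alone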
* = called active by the depositor; nt = no result given. Shown are actives, neighbours in structure and some others; about 3.1% of the full set was active somewhere.

SMILES | OX1R antag-1 | CHO parental Ca | OX1R antag-2 | GPR7 antag | GalR3 antag
Cc1ccccc1NS(=O)(=O)c1cccc(-c2nnc(-c3ccccc3)o2)c1 | 40* | -16 | -11 | 0 | -2
Nc1cc(Cl)ccc1C(=O)OCC(=O)NC1CCCCC1 | 25 | 30* | 17 | 0 | -2
Cc1c(C(C)(C)O)[nH]c2cc(C(F)(F)F)ccc12 | 26 | -8 | -8 | -2 | -4
CCN(C(=O)C1CCN(c2nc(-c3ccc(OC)cc3)no2)CC1)c1ccc(OC)cc1 | 19 | 36* | -3 | 6 | nt
CCOC(=O)c1ccc(NC(=O)OC[C@@H]2CSCCS(=O)(=O)N2)cc1 | nt | nt | nt | nt | -7
COc1ccc(OCCNC(=O)c2ccc3nc(C)c(N(C)Cc4ccc(NC(C)=O)cc4)n3c2)cc1 | nt | nt | nt | nt | -7
O=C(NCCO)c1ccc(-c2nnc(Nc3ccc(O)cc3)c3ccccc23)cc1 | 1 | -8 | 0 | -7 | -2
CC(C)N(C)c1ncnc2c1ncn2[C@H]1CN(Cc2cccs2)C[C@@H](CO)O1 | nt | nt | nt | nt | -3
O=S(=O)(Nc1cccnc1)c1ccc(C2CCCCC2)cc1 | 59 | 35* | 42* | 3 | -7
Cc1ccc(S(=O)(=O)N2Cc3ccccc3CC2C(=O)NC(C)(C)C)cc1 (centres undefined) | 27* | -26 | -19 | -3 | -7
COc1ccc(C(=O)C[n+]2ccc(-c3nnc4n3CCCCC4)cc2)cc1 | 44* | -13 | -9 | 9 | 1
CCSc1n[nH]c(=O)n1C | nt | nt | nt | nt | -5
CC1(Cc2ccc3ccccc3n2)C(=O)Nc2ccc(OC(F)(F)F)cc21 (centres undefined) | nt | nt | nt | nt | -5
Nc1c(-c2ccc(F)c(F)c2)nc2ncccn12 | nt | nt | nt | nt | -5
CCN(CC)S(=O)(=O)c1ccc(Cl)c(NC(=O)CSc2cccc[n+]2[O-])c1 | 7 | -12 | -10 | -14 | -1
Cc1ccc(CSc2nnc(-c3ccc4c(c3)OCO4)o2)cc1 | -5 | 3 | -24 | -9 | -1
C[C@@H]1ON(C)[C@H]2C[C@H]3c4[nH]c5cccc(-c6ccccc6F)c5c4CCN3C(=O)[C@@H]12 | nt | nt | nt | nt | -5
O=S(=O)(c1cc(F)ccc1F)N1CCN(c2ncnc3ccccc23)CC1 | 26 | 49* | 45* | nt | -1
CCc1ccc(C(O)c2ncc(-c3cccc4ccccc34)[nH]2)cc1 (centres undefined) | nt | nt | nt | nt | 0
COc1ccc(NC(=O)C2CCCN2S(=O)(=O)c2cccc3nsnc23)c(OC)c1 (centres undefined) | 57* | -23 | -12 | -13 | nt
C=CCCC1CN(Cc2ccc(OC)cc2)S(=O)(=O)c2c(cccc2N2CCCCC2)O1 (centres undefined) | nt | nt | nt | nt | 0
OC(c1ccc(-c2ccccc2)cc1)c1ncc(-c2ccccc2)[nH]1 (centres undefined) | nt | nt | nt | nt | -6
Cc1cc(N2CCN(S(=O)(=O)c3ccc(Cl)cc3)CC2)c2ccccc2n1 | 30 | 58* | 24 | -5 | -8
Cc1cc2c(cc1C)-n1nnnc1C(N(Cc1ccccc1)Cc1ccccc1)C(=O)N2 (centres undefined) | nt | nt | nt | nt | 1
O=C1c2cccc3c(O)ccc(c23)C(=O)N1c1ccc(Cl)cc1 | 19 | 69* | 85* | 27 | -10
SMILES | OX1R antag-1 | CHO parental Ca | OX1R antag-2 | GPR7 antag | GalR3 antag
O=C1c2sc3nc4ccccc4n3c2C(=O)N1c1ccccc1Cl | 64* | -29 | -25 | 1 | -3
CCCOC(=O)c1ccc(Oc2cn[nH]c2-c2ccc(O)cc2O)cc1 | 13 | 13 | 8 | 7 | 3
N#CCC(=O)N/N=C/c1cc(-c2ccccc2)n(-c2ccc(Cl)cc2)c1-c1ccccc1 | 104* | -10 | -19 | 3 | -2
Cc1ccc(S(=O)(=O)N2CCCc3ccccc32)cc1C | 5 | 30* | -16 | -9 | -9
COC(=O)[C@]1(Cc2ccccc2)NC=C(C(=O)c2ccccc2)[C@@H]1c1cccs1 | nt | nt | nt | nt | 1
COc1ccccc1N(CC(=O)NCCSCc1ccc(C)cc1)S(=O)(=O)c1ccccc1 | 60* | 4 | 11 | 16 | -5
COc1ccc(C(=O)NNC(=S)NC(=O)C(C)(C)C)cc1 | 5 | 58* | 62* | 16 | -8
Cc1sc2ncnc(N3CCC(C(=O)NNC(=O)COc4ccc(Br)cc4)CC3)c2c1C | 63* | -12 | 0 | nt | -2
COc1ccc2oc(=N)c(C(=O)Nc3ccccc3)cc2c1 | 76* | 10 | -4 | -4 | 3
CN(C)c1ccc(/C=C/C(=O)c2cccnc2)cc1 | 4 | 49* | 68* | 12 | -3

Screens (PubChem BioAssay)
